Reference: ChEMBL document CHEMBL1140405, “6-Acylamino-2-aminoquinolines as potent melanin-concentrating hormone 1 receptor antagonists. Identification, structure-activity relationship, and investigation of binding mode” (J Med Chem, 2005)
In brackets after ≈: the same amount, converted by molar mass. Several values for one entry are separate records, joined by “and”; a condition that tells them apart may be missing. Equal entries are not always repeated. One block for each compound: values may come before it.

Assays:
[1] = Solubility was determined by addition of 10 mM DMSO solution of test compound to PBS (pH 7) until opalescence
[2] = biological target: Melanin-concentrating hormone receptor 2 (Homo sapiens, UniProt Q969V1); experiment: Displacement of 30 pM [125I]-MCH from human MCH2R expressed in CHO-K1 in whole-cell binding assay
Melanin-concentrating hormone receptor 2, sequence (Q969V1 whole entry): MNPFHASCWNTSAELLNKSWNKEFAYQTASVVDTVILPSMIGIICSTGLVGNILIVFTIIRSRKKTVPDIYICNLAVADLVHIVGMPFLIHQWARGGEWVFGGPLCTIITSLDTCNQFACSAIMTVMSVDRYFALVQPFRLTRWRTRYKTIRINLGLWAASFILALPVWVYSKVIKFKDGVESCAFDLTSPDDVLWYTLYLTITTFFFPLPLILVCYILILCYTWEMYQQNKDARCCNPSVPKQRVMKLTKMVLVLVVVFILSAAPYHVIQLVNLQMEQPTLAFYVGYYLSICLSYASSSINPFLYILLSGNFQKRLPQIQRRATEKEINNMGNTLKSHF

[3] = biological target: T1, 5-hydroxytryptamine receptor 2C (Homo sapiens, UniProt P28335); experiment: Inhibitory concentration against human 5-hydroxytryptamine 2C receptor expressed in CHO-K1 cells using [3H]mesulergine; type: cell-based
T1 sequence (P28335 whole entry): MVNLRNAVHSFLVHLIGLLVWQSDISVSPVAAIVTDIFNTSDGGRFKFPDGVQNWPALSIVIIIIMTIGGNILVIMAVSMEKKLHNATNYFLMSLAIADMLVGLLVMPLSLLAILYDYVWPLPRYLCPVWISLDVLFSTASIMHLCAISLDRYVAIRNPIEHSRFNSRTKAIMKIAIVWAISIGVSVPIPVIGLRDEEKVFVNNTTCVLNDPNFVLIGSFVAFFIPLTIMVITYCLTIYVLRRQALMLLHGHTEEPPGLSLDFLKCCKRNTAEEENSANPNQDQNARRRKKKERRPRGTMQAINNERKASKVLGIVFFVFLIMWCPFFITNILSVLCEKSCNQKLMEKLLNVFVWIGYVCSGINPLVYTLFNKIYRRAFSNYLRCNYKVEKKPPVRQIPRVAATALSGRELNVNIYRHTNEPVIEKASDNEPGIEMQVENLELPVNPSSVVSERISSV
Method in brief: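 SPA competition binding on purchased membranes from CHO-K1 cells expressing h5-HT2c (4 μg/well), with YSi-WGA beads (0.4 mg/well) and [3H]mesulergine tracer, across various test-compound concentrations. Buffer is 50 mM Tris pH 7.7, 50 mM MgCl2 and 0.1% pargyline. Nonspecific binding uses 1 μM cold mesulergine. IC50 is taken by nonlinear regression.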

[4] = biological target: Melanin-concentrating hormone receptor 1 (Homo sapiens, UniProt Q99705); experiment: Displacement of 150p M [125I]MCH from human MCH1R expressed in CHO-K1 cells at 10 uM; type: cell-based
Melanin-concentrating hormone receptor 1, sequence (Q99705 whole entry): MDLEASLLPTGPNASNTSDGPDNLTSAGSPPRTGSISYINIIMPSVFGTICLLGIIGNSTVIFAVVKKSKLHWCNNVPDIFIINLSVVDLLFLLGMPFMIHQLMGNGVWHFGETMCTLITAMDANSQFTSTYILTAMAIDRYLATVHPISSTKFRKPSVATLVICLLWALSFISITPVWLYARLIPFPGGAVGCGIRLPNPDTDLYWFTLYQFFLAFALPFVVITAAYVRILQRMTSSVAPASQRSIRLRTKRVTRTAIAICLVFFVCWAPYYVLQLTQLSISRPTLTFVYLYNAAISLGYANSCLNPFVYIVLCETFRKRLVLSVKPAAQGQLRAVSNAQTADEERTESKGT

[5] = biological target: 5-hydroxytryptamine receptor 1B (Homo sapiens, UniProt P28222); experiment: Inhibitory concentration against 5-hydroxytryptamine 1B receptor
5-hydroxytryptamine receptor 1B, sequence (P28222 whole entry): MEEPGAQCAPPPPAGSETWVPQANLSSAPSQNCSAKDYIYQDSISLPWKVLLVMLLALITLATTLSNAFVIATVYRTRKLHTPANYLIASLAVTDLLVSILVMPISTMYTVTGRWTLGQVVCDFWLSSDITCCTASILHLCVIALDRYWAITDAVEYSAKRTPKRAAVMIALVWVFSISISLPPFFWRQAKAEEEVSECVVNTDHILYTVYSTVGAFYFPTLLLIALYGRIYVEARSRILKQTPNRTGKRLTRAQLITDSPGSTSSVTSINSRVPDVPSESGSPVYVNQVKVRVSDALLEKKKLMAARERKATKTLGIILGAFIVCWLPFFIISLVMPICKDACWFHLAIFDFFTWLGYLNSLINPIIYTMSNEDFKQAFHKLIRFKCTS

D(1A) dopamine receptor = D(1A) dopamine receptor (Homo sapiens, UniProt P21728); experiment: Inhibitory concentration against dopamine receptor D1
D(1A) dopamine receptor, sequence (P21728 whole entry): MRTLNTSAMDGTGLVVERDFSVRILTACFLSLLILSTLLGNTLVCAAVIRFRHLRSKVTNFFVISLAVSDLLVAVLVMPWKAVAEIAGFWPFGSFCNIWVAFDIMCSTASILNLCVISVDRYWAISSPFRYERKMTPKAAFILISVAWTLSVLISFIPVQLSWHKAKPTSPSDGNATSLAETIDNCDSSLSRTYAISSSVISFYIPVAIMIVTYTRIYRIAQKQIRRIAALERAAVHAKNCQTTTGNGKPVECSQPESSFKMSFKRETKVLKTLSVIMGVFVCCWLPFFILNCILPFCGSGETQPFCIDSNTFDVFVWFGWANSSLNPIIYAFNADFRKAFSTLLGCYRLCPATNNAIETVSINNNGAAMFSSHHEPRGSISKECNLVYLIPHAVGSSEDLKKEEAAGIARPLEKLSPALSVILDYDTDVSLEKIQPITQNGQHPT

Histamine H1 receptor = Histamine H1 receptor (Homo sapiens, UniProt P35367); experiment: Inhibitory concentration against histamine H1 receptor
Histamine H1 receptor, sequence (P35367 whole entry): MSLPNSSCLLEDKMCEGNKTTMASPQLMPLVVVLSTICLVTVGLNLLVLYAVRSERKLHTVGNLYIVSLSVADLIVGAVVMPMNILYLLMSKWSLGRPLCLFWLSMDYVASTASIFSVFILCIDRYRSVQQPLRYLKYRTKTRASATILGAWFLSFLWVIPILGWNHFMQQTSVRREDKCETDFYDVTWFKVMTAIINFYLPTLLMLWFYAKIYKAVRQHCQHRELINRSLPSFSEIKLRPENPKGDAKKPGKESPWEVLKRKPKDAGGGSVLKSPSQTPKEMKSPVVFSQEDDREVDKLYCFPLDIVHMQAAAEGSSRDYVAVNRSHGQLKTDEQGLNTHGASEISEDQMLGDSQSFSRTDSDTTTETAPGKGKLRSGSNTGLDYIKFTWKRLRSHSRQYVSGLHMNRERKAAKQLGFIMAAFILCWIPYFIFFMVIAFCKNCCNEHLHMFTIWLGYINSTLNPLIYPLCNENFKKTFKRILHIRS

[6] = biological target: Sodium-dependent dopamine transporter (Homo sapiens, UniProt Q01959); experiment: Inhibitory concentration against dopamine transporter
Sodium-dependent dopamine transporter, sequence (Q01959 whole entry): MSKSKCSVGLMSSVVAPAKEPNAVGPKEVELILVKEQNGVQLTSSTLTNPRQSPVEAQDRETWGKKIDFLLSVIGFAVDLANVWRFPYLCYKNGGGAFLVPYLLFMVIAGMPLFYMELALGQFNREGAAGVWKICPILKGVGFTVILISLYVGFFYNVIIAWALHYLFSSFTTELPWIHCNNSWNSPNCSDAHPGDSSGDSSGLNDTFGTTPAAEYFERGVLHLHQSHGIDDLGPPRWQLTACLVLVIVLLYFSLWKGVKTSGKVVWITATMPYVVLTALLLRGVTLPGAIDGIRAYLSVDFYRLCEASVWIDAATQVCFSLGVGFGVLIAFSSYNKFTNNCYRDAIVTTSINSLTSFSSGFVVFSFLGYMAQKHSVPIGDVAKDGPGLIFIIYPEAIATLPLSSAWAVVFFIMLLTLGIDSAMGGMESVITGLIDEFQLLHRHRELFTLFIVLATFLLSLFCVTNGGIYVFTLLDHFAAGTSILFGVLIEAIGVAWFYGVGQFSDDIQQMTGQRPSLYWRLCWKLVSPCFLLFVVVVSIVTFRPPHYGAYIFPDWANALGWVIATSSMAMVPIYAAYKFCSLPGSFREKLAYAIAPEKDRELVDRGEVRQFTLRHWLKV

[7] = biological target: T2, Muscarinic acetylcholine receptor M2 (Homo sapiens, UniProt P08172); experiment: Inhibitory concentration against muscarinic acetylcholine receptor M2
T2 sequence (P08172 whole entry): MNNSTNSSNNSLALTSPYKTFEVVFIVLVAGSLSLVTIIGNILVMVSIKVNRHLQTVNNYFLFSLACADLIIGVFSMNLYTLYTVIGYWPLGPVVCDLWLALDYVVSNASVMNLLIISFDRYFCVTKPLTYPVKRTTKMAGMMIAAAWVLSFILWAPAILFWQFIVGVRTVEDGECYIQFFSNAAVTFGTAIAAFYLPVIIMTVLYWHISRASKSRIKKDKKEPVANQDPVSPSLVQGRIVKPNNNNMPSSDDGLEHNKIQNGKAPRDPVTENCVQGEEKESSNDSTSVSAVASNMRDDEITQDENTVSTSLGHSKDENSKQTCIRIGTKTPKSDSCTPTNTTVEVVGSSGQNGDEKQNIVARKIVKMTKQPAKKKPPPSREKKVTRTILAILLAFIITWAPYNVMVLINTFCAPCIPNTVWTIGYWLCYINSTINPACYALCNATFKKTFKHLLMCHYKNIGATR

[8] = biological target: T3, Muscarinic acetylcholine receptor M1 (Homo sapiens, UniProt P11229); experiment: Inhibitory concentration against muscarinic acetylcholine receptor M1
T3 sequence (P11229 whole entry): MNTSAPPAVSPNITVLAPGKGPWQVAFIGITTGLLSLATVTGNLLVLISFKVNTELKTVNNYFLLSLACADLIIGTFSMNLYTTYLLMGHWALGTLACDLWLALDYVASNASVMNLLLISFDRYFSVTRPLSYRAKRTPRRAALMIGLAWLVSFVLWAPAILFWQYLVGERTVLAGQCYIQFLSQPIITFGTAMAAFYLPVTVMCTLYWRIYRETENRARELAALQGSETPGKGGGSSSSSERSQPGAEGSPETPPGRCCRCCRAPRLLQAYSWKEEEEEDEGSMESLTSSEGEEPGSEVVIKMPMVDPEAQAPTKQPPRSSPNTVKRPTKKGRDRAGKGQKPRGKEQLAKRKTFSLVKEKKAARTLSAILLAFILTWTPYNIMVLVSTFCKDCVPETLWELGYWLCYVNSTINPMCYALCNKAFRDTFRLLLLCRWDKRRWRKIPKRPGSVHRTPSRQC

[9] = biological target: T4, Adrenergic receptor alpha-2 (Homo sapiens, UniProt P08913+P18825+P18089); experiment: Inhibitory concentration against alpha-2 adrenergic receptor; type: protein assay
T4 sequence (P08913 whole entry): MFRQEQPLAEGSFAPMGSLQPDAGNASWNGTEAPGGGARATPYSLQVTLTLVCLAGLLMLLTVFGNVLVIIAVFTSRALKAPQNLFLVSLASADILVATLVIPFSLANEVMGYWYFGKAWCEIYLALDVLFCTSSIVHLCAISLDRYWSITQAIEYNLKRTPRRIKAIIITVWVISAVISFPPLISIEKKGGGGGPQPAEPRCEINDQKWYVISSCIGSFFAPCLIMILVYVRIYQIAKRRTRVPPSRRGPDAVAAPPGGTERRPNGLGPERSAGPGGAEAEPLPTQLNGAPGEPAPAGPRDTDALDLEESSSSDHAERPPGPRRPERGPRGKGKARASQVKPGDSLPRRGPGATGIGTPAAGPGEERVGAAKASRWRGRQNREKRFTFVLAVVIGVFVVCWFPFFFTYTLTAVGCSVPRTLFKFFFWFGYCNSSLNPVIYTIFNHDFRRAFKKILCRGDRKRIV
T4 sequence (P18825 whole entry): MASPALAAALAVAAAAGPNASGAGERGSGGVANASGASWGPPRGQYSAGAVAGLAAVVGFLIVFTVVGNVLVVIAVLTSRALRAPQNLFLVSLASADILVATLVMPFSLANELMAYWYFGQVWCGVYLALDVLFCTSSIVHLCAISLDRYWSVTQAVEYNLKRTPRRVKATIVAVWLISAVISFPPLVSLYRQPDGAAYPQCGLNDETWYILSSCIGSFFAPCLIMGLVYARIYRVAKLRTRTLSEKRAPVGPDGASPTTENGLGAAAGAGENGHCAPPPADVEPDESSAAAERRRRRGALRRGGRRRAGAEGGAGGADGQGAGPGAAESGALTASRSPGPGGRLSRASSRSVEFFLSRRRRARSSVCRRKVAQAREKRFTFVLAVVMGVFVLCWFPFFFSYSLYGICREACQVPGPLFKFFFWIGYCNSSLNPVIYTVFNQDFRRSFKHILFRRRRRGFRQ
T4 sequence (P18089 whole entry): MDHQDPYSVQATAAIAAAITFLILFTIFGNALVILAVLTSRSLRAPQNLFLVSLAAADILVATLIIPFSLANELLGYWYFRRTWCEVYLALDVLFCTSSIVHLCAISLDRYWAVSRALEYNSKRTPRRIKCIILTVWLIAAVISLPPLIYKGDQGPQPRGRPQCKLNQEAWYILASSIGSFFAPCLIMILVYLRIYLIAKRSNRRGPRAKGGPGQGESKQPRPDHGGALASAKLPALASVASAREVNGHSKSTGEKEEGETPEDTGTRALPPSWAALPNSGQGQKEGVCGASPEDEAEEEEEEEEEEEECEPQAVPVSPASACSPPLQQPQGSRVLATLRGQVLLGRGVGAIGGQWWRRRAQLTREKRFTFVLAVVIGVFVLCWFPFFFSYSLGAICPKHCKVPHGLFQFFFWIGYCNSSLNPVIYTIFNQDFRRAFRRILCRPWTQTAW

Histamine H2 receptor = Histamine H2 receptor (Homo sapiens, UniProt P25021); experiment: Inhibitory concentration against histamine H2 receptor
Histamine H2 receptor, sequence (P25021 whole entry): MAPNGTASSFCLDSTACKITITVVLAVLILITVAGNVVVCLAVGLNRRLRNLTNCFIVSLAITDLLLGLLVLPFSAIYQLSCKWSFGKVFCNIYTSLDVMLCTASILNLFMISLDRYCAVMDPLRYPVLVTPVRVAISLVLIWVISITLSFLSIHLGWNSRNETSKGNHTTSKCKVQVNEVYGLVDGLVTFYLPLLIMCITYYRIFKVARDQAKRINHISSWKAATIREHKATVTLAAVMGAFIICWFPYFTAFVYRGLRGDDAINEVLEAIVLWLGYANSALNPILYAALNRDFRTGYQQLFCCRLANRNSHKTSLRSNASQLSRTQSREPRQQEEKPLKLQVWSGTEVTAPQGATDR

[10] = biological target: 5-hydroxytryptamine receptor 2A (Homo sapiens, UniProt P28223); experiment: Inhibitory concentration against 5-hydroxytryptamine 2A receptor
5-hydroxytryptamine receptor 2A, sequence (P28223 whole entry): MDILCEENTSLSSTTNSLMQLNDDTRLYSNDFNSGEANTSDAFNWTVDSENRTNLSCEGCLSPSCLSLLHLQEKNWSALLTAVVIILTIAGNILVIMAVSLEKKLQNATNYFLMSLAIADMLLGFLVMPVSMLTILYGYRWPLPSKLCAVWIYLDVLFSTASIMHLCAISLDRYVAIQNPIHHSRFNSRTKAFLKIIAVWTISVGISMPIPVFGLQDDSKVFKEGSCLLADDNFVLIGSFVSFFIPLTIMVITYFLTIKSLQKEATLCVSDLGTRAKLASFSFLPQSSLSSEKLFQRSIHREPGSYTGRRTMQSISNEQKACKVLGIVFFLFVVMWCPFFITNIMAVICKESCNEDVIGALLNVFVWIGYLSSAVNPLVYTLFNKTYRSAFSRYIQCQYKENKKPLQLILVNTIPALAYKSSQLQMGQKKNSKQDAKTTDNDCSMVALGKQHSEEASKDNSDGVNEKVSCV

D(3) dopamine receptor = D(3) dopamine receptor (Homo sapiens, UniProt P35462); experiment: Inhibitory concentration against dopamine receptor D3
D(3) dopamine receptor, sequence (P35462 whole entry): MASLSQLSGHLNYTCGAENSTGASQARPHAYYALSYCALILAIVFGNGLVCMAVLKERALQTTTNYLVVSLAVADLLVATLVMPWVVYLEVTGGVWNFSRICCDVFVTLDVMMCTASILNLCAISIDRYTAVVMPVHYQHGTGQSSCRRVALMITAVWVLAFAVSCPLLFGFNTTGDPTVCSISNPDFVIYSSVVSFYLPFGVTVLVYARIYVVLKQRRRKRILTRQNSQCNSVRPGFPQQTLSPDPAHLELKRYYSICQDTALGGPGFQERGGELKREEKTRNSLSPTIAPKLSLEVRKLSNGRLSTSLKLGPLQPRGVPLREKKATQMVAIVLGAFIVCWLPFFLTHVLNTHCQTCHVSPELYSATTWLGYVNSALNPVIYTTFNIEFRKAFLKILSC

solubility kinetic ([1]; PBS): 10 µM (≈ 4.46 µg/mL)
Structure (SMILES): Cc1cc(N2CCOCC2)nc2ccc(NC(=O)COc3ccc(Cl)cc3Cl)cc12

IC50 [2]: 4.5 µM
solubility kinetic ([1]; PBS): 80 µM (≈ 36.9 µg/mL)
Structure (SMILES): Cc1cc(N(C)CCN(C)C)nc2ccc(NC(=O)COc3ccc(Cl)cc3Cl)cc12

IC50 [2]: 6.3 µM
Structure (SMILES): Cc1cc(N2CCC(N3CCCC3)CC2)nc2ccc(NC(=O)COc3ccc(OC(F)(F)F)cc3)cc12

IC50 [2]: 4.7 µM
solubility kinetic ([1]; PBS): 150 µM (≈ 71.2 µg/mL)
Structure (SMILES): Cc1cc(N2CCC(N)CC2)nc2ccc(NC(=O)COc3ccc(OC(F)(F)F)cc3)cc12

Structure (SMILES): Cc1cc(N2CCN(C)CC2)nc2ccc(NC(=O)COc3ccc(Cl)cc3Cl)cc12
IC50 [2]: > 10 µM
IC50 [3]: 0.61 µM
solubility kinetic ([1]; buffer): 25 µM (≈ 11.5 µg/mL)

IC50 [2]: 3.7 µM
IC50 [3]: 2 µM
solubility kinetic ([1]; buffer): 25 µM (≈ 11.1 µg/mL)
Structure (SMILES): Cc1cc(N2CCNCC2)nc2ccc(NC(=O)COc3ccc(Cl)cc3Cl)cc12

IC50 [2]: 8.4 µM
IC50 [3]: 5.7 µM
Structure (SMILES): Cc1cc(NCCN(C)C)nc2ccc(NC(=O)/C=C/c3ccc(OC(F)(F)F)cc3)cc12

inhibition [4]: 40%
Structure (SMILES): CCN1CCN(c2cc(C)c3cc(NC(=O)c4ccc(OC)cc4)ccc3n2)CC1

inhibition [4]: 71%
Structure (SMILES): CCN1CCN(c2cc(C)c3cc(NC(=O)c4cc(=O)c5ccccc5o4)ccc3n2)CC1

IC50 [2]: > 10 µM
Structure (SMILES): CC(=O)OCCN(C)c1cc(C)c2cc(NC(=O)COc3ccc(Cl)cc3Cl)ccc2n1

Structure (SMILES): Cc1cc(OCCN(C)C)nc2ccc(NC(=O)COc3ccc(Cl)cc3Cl)cc12
IC50 [2]: 8.7 µM
IC50 [3]: 2.6 µM and 2.5 µM
IC50 [5]: 0.2 µM
IC50 (D(1A) dopamine receptor): 7.5 µM
IC50 (Histamine H1 receptor): 3.5 µM
IC50 [6]: > 10 µM
IC50 [7]: 4.5 µM
IC50 [8]: 1.7 µM
IC50 [9]: 0.25 µM
IC50 (Histamine H2 receptor): 0.87 µM
IC50 [10]: 0.61 µM
IC50 (D(3) dopamine receptor): 0.0013 µM

IC50 [2]: > 10 µM
IC50 [3]: 1.1 µM
solubility kinetic ([1]; buffer): 25 µM (≈ 11.4 µg/mL)
Structure (SMILES): Cc1cc(N2CCNCC2)nc2ccc(NC(=O)/C=C/c3ccc(OC(F)(F)F)cc3)cc12

solubility kinetic ([1]; PBS): 120 µM (≈ 56.9 µg/mL)
Structure (SMILES): Cc1cc(N2CCN(C)CC2)nc2ccc(NC(=O)COc3ccc(OC(F)(F)F)cc3)cc12

IC50 [3]: 18 µM
Structure (SMILES): Cc1cc(NC(C)CN(C)C)nc2ccc(NC(=O)/C=C/c3ccc(OC(F)(F)F)cc3)cc12 (centres undefined)
